For two molecules, Dose/g and Dose/organ results are on record in ChEMBL document CHEMBL1126811, “Fluorinated and iodinated dopamine agents: D2 imaging agents for PET and SPECT” (J Med Chem, 1993).

Structures are written as SMILES.

In series [1] the test system is Rattus norvegicus. Put plainly: Uptake of radioligand [125I]FIDA1 by cerebellum in rat after 2 minutes after an intravenous injection is given (average of 3 rats). To be noted: in vivo. The format is ADME, organism-based. The method, boiled down: (§1)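 Male Sprague–Dawley rats (225–300 g) under ether anesthesia received radioiodinated tracer (8–10 μCi in 0.2 mL saline) into the femoral vein. They were killed by cardiac excision at set times. Cortex, striatum, hippocampus and cerebellum were dissected, weighed and gamma-counted. Results are % dose/gram against diluted injected dose.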

For series [2], the system named is Rattus norvegicus. In words: Biodistribution of radioligand [125I]FIDA1 in heart of rat after 2 minutes after an intravenous injection is given (average of 3 rats). In kind it is ADME, organism-based. As to conditions: in vivo. The essentials: (§2)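 Male Sprague–Dawley rats (225–300 g) were given 0.2 mL saline containing the radioiodinated ligand (8–10 μCi) into the femoral vein under ether anesthesia. They were killed at set times by cardiac excision. Organs were weighed and γ-counted against diluted aliquots of the injected dose and expressed as % dose/organ. Blood and muscle were taken as 7% and 40% of body weight. Three rats were used per point.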

Series [3] has as its system Rattus norvegicus. Put plainly: Biodistribution of radioligand [125I]FIDA1 in brain of rat after 30 minutes after an intravenous injection is given (average of 2 rats). To be noted: in vivo, 0.5 h. In kind it is ADME, organism-based.
For series [4], the system named is Rattus norvegicus. In words: Uptake of radioligand [125I]FIDA1 by hippo-campus in rat after 120 minutes after an intravenous injection is given (average of 3 rats). The format is ADME, organism-based. As to conditions: in vivo, 2 h. The method, boiled down:
as §1

In series [5] the test system is Rattus norvegicus. In words: Uptake of radioligand [125I]FIDA1 by cortex in rat after 30 minutes after an intravenous injection is given (average of 2 rats). The format is ADME, organism-based. To be noted: in vivo, 0.5 h. The essentials:
as §1

The test system of series [6] is Rattus norvegicus. In words: Biodistribution of radioligand [125I]FIDA1 in blood of rat after 60 minutes after an intravenous injection is given (average of 3 rats). The format is ADME, organism-based. As to conditions: in vivo, 1 h. The essentials:
as §2

Series [7] has as its system Rattus norvegicus. Put plainly: Uptake of radioligand [125I]FIDA1 by hippo-campus in rat after 30 minutes after an intravenous injection is given (average of 2 rats). The format is ADME, organism-based. To be noted: in vivo, 0.5 h. The essentials:
as §1

Series [8] concerns Rattus norvegicus. In words: Biodistribution of radioligand [125I]FIDA1 in liver of rat after 30 minutes after an intravenous injection is given (average of 2 rats). To be noted: in vivo, 0.5 h. In kind it is ADME, organism-based.
For series [9], the system named is Rattus norvegicus. In words: Biodistribution of radioligand [125I]FIDA1 in heart of rat after 30 minutes after an intravenous injection is given (average of 2 rats). The format is ADME, organism-based. As to conditions: in vivo, 0.5 h.
Series [10] deals with Rattus norvegicus. In words: Uptake of radioligand [125I]FIDA1 by hippo-campus in rat after 2 minutes after an intravenous injection is given (average of 3 rats). In kind it is ADME, organism-based. To be noted: in vivo. The essentials:
as §1

Series [11] concerns Rattus norvegicus. In words: Uptake of radioligand [125I]-FIDA1 by cerebellum in rat after 30 minutes after an intravenous injection is given (average of 2 rats). The format is ADME, organism-based. To be noted: in vivo, 0.5 h. The method, boiled down:
as §1

Series [12] concerns Rattus norvegicus. Put plainly: Biodistribution of radioligand [125I]FIDA1 in skin of rat after 30 minutes after an intravenous injection is given (average of 2 rats). In kind it is ADME, organism-based, Zone of skin. To be noted: in vivo, 0.5 h.
Series [13] has as its system Rattus norvegicus. In words: Biodistribution of radioligand [125I]FIDA1 in muscle of rat after 120 minutes after an intravenous injection is given (average of 2 rats). The format is ADME, organism-based, Muscle tissue. To be noted: in vivo, 2 h.
For series [14], the system named is Rattus norvegicus. Put plainly: Uptake of radioligand [125I]FIDA1 by striatum in rat after 30 minutes after an intravenous injection is given (average of 2 rats). As to conditions: in vivo, 0.5 h. In kind it is ADME, organism-based. The method, boiled down: as §1
Series [15] relates to Rattus norvegicus. Put plainly: Biodistribution of radioligand [125I]FIDA1 in thyroid of rat after 30 minutes after an intravenous injection is given (average of 2 rats). The format is ADME, organism-based, Thyroid gland. To be noted: in vivo, 0.5 h.
In series [16] the test system is Rattus norvegicus. In words: Uptake of radioligand [125I]-FIDA1 by hippo-campus in rat after 60 minutes after an intravenous injection is given (average of 3 rats). In kind it is ADME, organism-based. As to conditions: in vivo, 1 h. The essentials: as §1
The subject of series [17] is Rattus norvegicus. In words: Biodistribution of radioligand [125I]FIDA1 in muscle of rat after 30 minutes after an intravenous injection is given (average of 2 rats). To be noted: in vivo, 0.5 h. The format is ADME, organism-based, Muscle tissue.
Series [18] deals with Rattus norvegicus. In words: Biodistribution of radioligand [125I]FIDA1 in lung of rat after 30 minutes after an intravenous injection is given (average of 2 rats). In kind it is ADME, organism-based. As to conditions: in vivo, 0.5 h.
Series [19] deals with Rattus norvegicus. Put plainly: Biodistribution of radioligand [125I]FIDA1 in spleen of rat after 30 minutes after an intravenous injection is given (average of 2 rats). The format is ADME, organism-based. As to conditions: in vivo, 0.5 h.
Series [20] concerns Rattus norvegicus. In words: Uptake of radioligand [125I]FIDA1 by hippocampus in rat after 120 minutes after an intravenous injection is given (average of 3 rats). In kind it is ADME, organism-based. To be noted: in vivo, 2 h. The method, boiled down:
as §1

Series [21] relates to Rattus norvegicus. Put plainly: Biodistribution of radioligand [125I]FIDA1 in liver of rat after 30 minutes after an intravenous injection is given (average of 3 rats). The format is ADME, organism-based. To be noted: in vivo, 0.5 h. The method, boiled down:
as §2

In series [22] the test system is Rattus norvegicus. In words: Biodistribution of radioligand [125I]FIDA1 in lung of rat after 30 minutes after an intravenous injection is given (average of 3 rats). As to conditions: in vivo, 0.5 h. The format is ADME, organism-based. The essentials:
as §2

Series [23] relates to Rattus norvegicus. Put plainly: Biodistribution of radioligand [125I]FIDA1 in heart of rat after 30 minutes after an intravenous injection is given (average of 3 rats). The format is ADME, organism-based. To be noted: in vivo, 0.5 h. The method, boiled down: as §2
For series [24], the system named is Rattus norvegicus. In words: Biodistribution of radioligand [125I]FIDA1 in spleen of rat after 30 minutes after an intravenous injection is given (average of 3 rats). The format is ADME, organism-based. As to conditions: in vivo, 0.5 h. The essentials:
as §2

In series [25] the test system is Rattus norvegicus. In words: Biodistribution of radioligand [125I]FIDA1 in thyroid of rat after 30 minutes after an intravenous injection is given (average of 3 rats). In kind it is ADME, organism-based, Thyroid gland. To be noted: in vivo, 0.5 h. The essentials: as §2
Series [26] has as its system Rattus norvegicus. Put plainly: Uptake of radioligand [125I]FIDA1 by hippocampus in rat after 60 minutes after an intravenous injection is given (average of 3 rats). In kind it is ADME, organism-based. As to conditions: in vivo, 1 h. The essentials: as §1
Series [27] relates to Rattus norvegicus. In words: Uptake of radioligand [125I]FIDA1 by cerebellum in rat after 30 minutes after an intravenous injection is given (average of 3 rats). The format is ADME, organism-based. As to conditions: in vivo, 0.5 h. The essentials:
as §1

Series [28] concerns Rattus norvegicus. Put plainly: Uptake of radioligand [125I]-FIDA1 by cortex in rat after 30 minutes after an intravenous injection is given (average of 3 rats). In kind it is ADME, organism-based. As to conditions: in vivo, 0.5 h. The essentials:
as §1

Series [29] has as its system Rattus norvegicus. In words: Biodistribution of radioligand [125I]FIDA1 in brain of rat after 30 minutes after an intravenous injection is given (average of 3 rats). The format is ADME, organism-based. As to conditions: in vivo, 0.5 h. The essentials:
as §2

In series [30] the test system is Rattus norvegicus. In words: Uptake of radioligand [125I]FIDA1 by striatum in rat after 30 minutes after an intravenous injection is given (average of 3 rats). In kind it is ADME, organism-based. To be noted: in vivo, 0.5 h. The essentials:
as §1

Series [31] concerns Rattus norvegicus. In words: Biodistribution of radioligand [125I]FIDA1 in skin of rat after 30 minutes after an intravenous injection is given (average of 3 rats). The format is ADME, organism-based, Zone of skin. To be noted: in vivo, 0.5 h. The method, boiled down: as §2
Series [32] deals with Rattus norvegicus. In words: Uptake of radioligand [125I]FIDA1 by hippocampus in rat after 2 minutes after an intravenous injection is given (average of 3 rats). The format is ADME, organism-based. As to conditions: in vivo. The essentials: as §1
Series [33] deals with Rattus norvegicus. Put plainly: Uptake of radioligand [125I]-FIDA1 by hippocampus in rat after 30 minutes after an intravenous injection is given (average of 3 rats). In kind it is ADME, organism-based. To be noted: in vivo, 0.5 h. The method, boiled down: as §1
Series [34] deals with Rattus norvegicus. In words: Biodistribution of radioligand [125I]FIDA1 in muscle of rat after 30 minutes after an intravenous injection is given (average of 3 rats). The format is ADME, organism-based, Muscle tissue. As to conditions: in vivo, 0.5 h. The essentials: as §2
Series [35] relates to Rattus norvegicus. Put plainly: Biodistribution of radioligand [125I]FIDA1 in muscle of rat after 120 minutes after an intravenous injection is given (average of 3 rats). To be noted: in vivo, 2 h. In kind it is ADME, organism-based, Muscle tissue. The essentials: as §2
Series [36] concerns Rattus norvegicus. In words: Biodistribution of radioligand [125I]FIDA1 in blood of rat after 120 minutes after an intravenous injection is given (average of 3 rats). As to conditions: in vivo, 2 h. In kind it is ADME, organism-based. The essentials:
as §2

With `COc1cc(I)cc(C(=O)NC[C@@H]2CCCN2Cc2ccc(F)cc2)c1OC`, the Dose/g is recorded as 0.49% with Rattus norvegicus [1]; 0.01% in the series with Rattus norvegicus [4]; 0.14% in the series on Rattus norvegicus [5]; 0.14% with Rattus norvegicus [7]; 0.47% with Rattus norvegicus [10]; 0.09% with Rattus norvegicus [11]. Further, the Dose/g in the series with Rattus norvegicus [14] is recorded as 0.4%; with Rattus norvegicus [16], 0.05%. For the same molecule, the Dose/organ with Rattus norvegicus [2] was 1.38%; in the series with Rattus norvegicus [3], 0.21%; with Rattus norvegicus [6], 0.64%; in the series on Rattus norvegicus [8] it was 12.69%; in the series on Rattus norvegicus [9], 0.16%; with Rattus norvegicus [12], 7.04%. For the same molecule, the Dose/organ in the series with Rattus norvegicus [13] is recorded as 2.04%; in the series on Rattus norvegicus [15] it was 0.04%; with Rattus norvegicus [17] it was 10.87%; with Rattus norvegicus [18] it was 1.06%; with Rattus norvegicus [19] it was 0.43%.

Take `CCN1CCC[C@H]1CNC(=O)c1cc(I)cc(OC)c1OCCF`: the Dose/g with Rattus norvegicus [1] amounted to 0.16%; in the series on Rattus norvegicus [20] it was 0.0006%; in the series with Rattus norvegicus [26], 0.007%; in the series with Rattus norvegicus [27], 0.03%; in the series with Rattus norvegicus [28] it was 0.05%; in the series with Rattus norvegicus [30], 0.24%. The Dose/g stood at 0.25% in the series on Rattus norvegicus [32] and 0.05% with Rattus norvegicus [33]. The Dose/organ in the series on Rattus norvegicus [2] is listed as 0.81%; in the series on Rattus norvegicus [21], 22.4%; in the series on Rattus norvegicus [6], 0.78%; in the series with Rattus norvegicus [22], 0.66%; in the series on Rattus norvegicus [23] it was 0.14%; in the series with Rattus norvegicus [24] it was 0.31%. Moreover, the Dose/organ in the series on Rattus norvegicus [25] worked out at 0.03%; with Rattus norvegicus [29], 0.11%; in the series on Rattus norvegicus [31] it was 4.97%; in the series with Rattus norvegicus [34], 8.24%; with Rattus norvegicus [35], 0.76%; in the series with Rattus norvegicus [36], 0.51%.
